From ChEMBL document CHEMBL1158614, “Synthesis and biological evaluation of azobicyclo[3.3.0] octane derivatives as dipeptidyl peptidase 4 inhibitors for the treatment of type 2 diabetes” (Bioorg Med Chem Lett, 2010)
One block for each compound: values may come before it.

What was measured:
Dipeptidyl peptidase 4 = Dipeptidyl peptidase 4 (Homo sapiens, UniProt P27487)
[1] = (§1) Apparent total oral clearance in Sprague-Dawley rat at 3 mg/kg, po; assay type: ADME, organism-based; parameters: dose 3 mg/kg, route oral; conditions: Sprague-Dawley, in vivo
Summary of the method: (§2)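 Single oral dose of 3.0 mg/kg given to Sprague-Dawley rats, n = 6. Plasma concentration–time profiles gave apparent total plasma clearance (CL_z/F), half-life, AUC0–t and peak plasma concentration (Cmax).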

[2] = Half life in Sprague-Dawley rat at 3 mg/kg, po; assay type: ADME, organism-based; parameters: dose 3 mg/kg, route oral; conditions: in vivo
Summary of the method: as §2

[3] = (§3) AUC (0 to t) in Sprague-Dawley rat at 3 mg/kg, po; assay type: ADME, organism-based, Plasma; parameters: dose 3 mg/kg, route oral; conditions: Sprague-Dawley, plasma
Summary of the method: as §2

[4] = Cmax in Sprague-Dawley rat at 3 mg/kg, po; assay type: ADME, organism-based; parameters: dose 3 mg/kg, route oral; conditions: in vivo
Summary of the method: as §2

Mus musculus [5] = assay: Antidiabetic activity in ICR mouse assessed as reduction in glucose AUC (0 to 120) at 1 mg/kg, po pretreated 30 mins before glucose challenge measured after 120 mins by oral glucose tolerance test relative to control; assay type: functional, organism-based; parameters: dose 1 mg/kg
Summary of the method: (§4)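 Lean ICR mice were dosed orally at 1, 3 or 10 mg/kg 0.5 h before an oral glucose challenge. Blood glucose was followed over 0–120 min, and glucose AUC0–120 min was expressed as percent change versus vehicle control. Data are mean ± SEM, n = 5 per group; P versus control.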

Mus musculus [6] = assay: Antidiabetic activity in ICR mouse assessed as reduction in glucose AUC (0 to 120) at 3 mg/kg, po pretreated 30 mins before glucose challenge measured after 120 mins by oral glucose tolerance test relative to control; assay type: functional, organism-based; parameters: dose 3 mg/kg
Summary of the method: as §4

Mus musculus [7] = assay: Antidiabetic activity in ICR mouse assessed as reduction in glucose AUC (0 to 120) at 10 mg/kg, po pretreated 30 mins before glucose challenge measured after 120 mins by oral glucose tolerance test relative to control; assay type: functional, organism-based; parameters: dose 10 mg/kg
Summary of the method: as §4

Cynomolgus monkey [8] = assay: animal or person; conditions: Macaca fascicularis, po, 5 h, read-out: Inhibition
Cynomolgus monkey [9] = assay: animal or person; conditions: Macaca fascicularis, po, 9 h, read-out: Inhibition
Cynomolgus monkey [10] = assay: animal or person; conditions: Macaca fascicularis, po, 12 h, read-out: Inhibition
Rattus norvegicus [11] = assay: as §1; assay type: ADME, organism-based; parameters: dose 3 mg/kg, route oral; conditions: in vivo
Summary of the method: as §2

Rattus norvegicus [12] = assay: as §3; assay type: ADME, organism-based, Plasma; parameters: dose 3 mg/kg, route oral; conditions: in vivo
Summary of the method: as §2

Chain of Dipeptidyl peptidase 4 (P27487 whole entry): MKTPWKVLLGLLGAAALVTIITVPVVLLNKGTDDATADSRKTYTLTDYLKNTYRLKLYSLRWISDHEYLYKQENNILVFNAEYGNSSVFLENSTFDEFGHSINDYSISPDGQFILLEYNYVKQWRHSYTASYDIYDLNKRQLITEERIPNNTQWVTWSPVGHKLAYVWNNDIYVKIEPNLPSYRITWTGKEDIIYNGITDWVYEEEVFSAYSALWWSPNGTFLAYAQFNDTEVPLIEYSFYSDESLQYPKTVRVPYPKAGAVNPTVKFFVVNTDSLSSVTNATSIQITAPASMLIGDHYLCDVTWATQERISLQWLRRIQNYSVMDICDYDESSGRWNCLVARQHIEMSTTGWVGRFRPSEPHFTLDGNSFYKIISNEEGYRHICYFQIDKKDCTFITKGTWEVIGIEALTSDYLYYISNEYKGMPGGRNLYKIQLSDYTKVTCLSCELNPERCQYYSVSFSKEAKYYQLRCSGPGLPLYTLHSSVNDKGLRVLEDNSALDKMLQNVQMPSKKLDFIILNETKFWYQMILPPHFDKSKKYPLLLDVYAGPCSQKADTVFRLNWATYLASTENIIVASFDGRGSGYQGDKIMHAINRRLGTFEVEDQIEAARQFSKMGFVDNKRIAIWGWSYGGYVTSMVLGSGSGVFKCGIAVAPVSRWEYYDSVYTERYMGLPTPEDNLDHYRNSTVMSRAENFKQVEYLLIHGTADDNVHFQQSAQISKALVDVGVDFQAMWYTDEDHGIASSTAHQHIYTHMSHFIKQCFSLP

IC50 (Dipeptidyl peptidase 4): 120 nM
Compound: CC(C)NC(=O)N1C[C@H]2C[C@@H](NCC(=O)N3CCC[C@H]3C#N)C[C@H]2C1

Compound: CN(C)C(=O)N1C[C@H]2C[C@@H](NCC(=O)N3CCC[C@H]3C#N)C[C@H]2C1
CL/F [1]: 190 mL/min/kg | half-life [2]: 56.4 min | AUC(0-t) [3]: 68.7 ng·h/mL | Cmax [4]: 39.4 ng/mL | AUC (Mus musculus [5]): 39.7% | AUC (Mus musculus [6]): 42% | AUC (Mus musculus [7]): 45% | inhibition in vivo at 20 mg/kg (Cynomolgus monkey [8]): > 75%

IC50 (Dipeptidyl peptidase 4): 69 nM
Compound: N#C[C@@H]1CCCN1C(=O)CN[C@@H]1C[C@@H]2CN(C(=O)N3CCCCC3)C[C@@H]2C1

Compound: CN(C)C(=O)N1C[C@@H]2C[C@@](C)(NCC(=O)N3CCC[C@H]3C#N)C[C@@H]2C1
CL/F [1]: 564 mL/min/kg | half-life [2]: 54 min | AUC(0-t) [3]: 120 ng·h/mL | Cmax [4]: 146 ng/mL | inhibition in vivo at 20 mg/kg (Cynomolgus monkey [9]): > 75% | inhibition in vivo at 20 mg/kg (Cynomolgus monkey [10]): 51%

IC50 (Dipeptidyl peptidase 4): 14 nM
Compound: N#C[C@@H]1CCCN1C(=O)CN[C@@H]1C[C@@H]2CN(C(=O)CO)C[C@@H]2C1

IC50 (Dipeptidyl peptidase 4): 50 nM
Compound: N#C[C@@H]1CCCN1C(=O)CN[C@@H]1C[C@@H]2CN(C(=O)N3CCOCC3)C[C@@H]2C1

Compound: N#C[C@@H]1CCCN1C(=O)CNC12CC3CC(CC(O)(C3)C1)C2
AUC (Mus musculus [5]): 35.8% | AUC (Mus musculus [6]): 41.7% | AUC (Mus musculus [7]): 51.4%

IC50 (Dipeptidyl peptidase 4): 24 nM
Compound: COC(=O)N1C[C@H]2C[C@@H](NCC(=O)N3CCC[C@H]3C#N)C[C@H]2C1

Compound: CN(C)C(=O)N1C[C@@H]2C[C@](C)(NCC(=O)N3CCC[C@H]3C#N)C[C@@H]2C1
CL (Rattus norvegicus [11]): 847.8 mL/min/kg | half-life [2]: 195 min | AUC (Rattus norvegicus [12]): 266.3 ng·h/mL | Cmax [4]: 165 ng/mL | inhibition in vivo at 20 mg/kg (Cynomolgus monkey [8]): > 75% | inhibition in vivo at 20 mg/kg (Cynomolgus monkey [10]): 38%

IC50 (Dipeptidyl peptidase 4): 39 nM
Compound: N#C[C@@H]1CCCN1C(=O)CN[C@@H]1C[C@@H]2CN(C(=O)N3CCCC3)C[C@@H]2C1
